Test results from ChEMBL document CHEMBL1828575, “Design, synthesis and antiproliferative activities of biarylolefins based on polyhydroxylated and carbohydrate scaffolds” (Eur J Med Chem, 2011).

Tests used:
Format in all cases: functional
SK-MEL-5 [1] = test: Antitumor activity against human SK-MEL-5 cells after 48 hrs by SRB assay; details: SK-MEL-5, 48 h
Summary of the method: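 NCI60 panel cells grown in RPMI 1640 with 5% FBS and 2 mM L-glutamine, plated at 5000–40,000 cells/well and preincubated 24 h at 37 °C, 5% CO₂. Compound was added from DMSO at five concentrations, 10-fold or 1/2 log dilutions, then incubated 48 h.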

BT-549 = test: Antitumor activity against human BT549 cells after 48 hrs by SRB assay; details: BT-549, 48 h
Summary of the method: (§1)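 NCI60 screen: cells grown in RPMI 1640 with 5% FBS and 2 mM L-glutamine, plated at 5000–40,000 cells/well by doubling time, preincubated 24 h at 37 °C with 5% CO2. Compounds were diluted from DMSO stocks and given for 48 h, at five concentrations for dose response. A time-zero plate was TCA-fixed. Cells were TCA-fixed, stained with 0.4% SRB and read at 515 nm, with growth expressed relative to untreated controls.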

MCF7 = test: Antitumor activity against human MCF7 cells after 48 hrs by SRB assay; details: MCF7, 48 h
Summary of the method: (§2)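 NCI60 panel in RPMI 1640 with 5% FBS and 2 mM L-glutamine. Cells were plated at 5000–40,000/well by doubling time, held 24 h, then time-zero plates were TCA-fixed. Five concentrations (10-fold or half-log dilutions of DMSO stocks) were applied for 48 h at 37 °C, 5% CO2. Cells were fixed with cold TCA (10% final adherent, 16% suspension) and stained with 0.4% SRB. Bound dye was dissolved in 10 mM Tris and read at 515 nm. GI50, TGI and LC50 were calculated per line.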

SK-MEL-5 [2] = test: Cytotoxicity against human SK-MEL-5 cells assessed as cellular growth at 10 uM after 48 hrs by SRB assay
Summary of the method: (§3)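 NCI-60 panel lines grown in RPMI 1640 with 5% FBS and 2 mM L-glutamine. Plated at 5000–40,000 cells/well and preincubated 24 h at 37 °C, 5% CO₂, with time-zero plates fixed in TCA. Compounds, dissolved in DMSO and diluted in medium, were applied for 48 h. Cells were TCA-fixed (10% final for adherent, 16% for suspension) and stained with 0.4% SRB in 1% acetic acid. Dye was solubilised in 10 mM Tris base and read at 515 nm; growth was expressed as a percentage of untreated control.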

UACC-257 = test: Cytotoxicity against human UACC257 cells assessed as cellular growth at 10 uM after 48 hrs by SRB assay; summary of the method: as §3
COLO 205 [3] = test: Antitumor activity against human COLO205 cells after 48 hrs by SRB assay; details: COLO 205, 48 h; summary of the method: as §2
NCI-H460 = test: Cytotoxicity against human NCI-H460 cells assessed as cellular growth at 10 uM after 48 hrs by SRB assay; summary of the method: as §3
[4] = Antitumor activity against human Hs 578T cells after 48 hrs by SRB assay; summary of the method: as §2
OVCAR-8 = test: Antitumor activity against human OVCAR8 cells after 48 hrs by SRB assay; details: OVCAR-8, 48 h; summary of the method: as §2
MOLT-4 [5] = test: Cytotoxicity against human MOLT4 cells assessed as cellular growth at 10 uM after 48 hrs by SRB assay; summary of the method: as §3
786-0 [6] = test: Cytotoxicity against human 786-0 cells assessed as cellular growth at 10 uM after 48 hrs by SRB assay
Summary of the method: (§4)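 NCI60 single-dose screen of cells in RPMI 1640 with 5% FBS and 2 mM L-glutamine, preincubated 24 h at 37 °C, 5% CO₂. Cells were then exposed 48 h to compound added from DMSO stock. TCA-fixed, stained with 0.4% SRB in 1% acetic acid, dye solubilised in 10 mM Tris base and read at 515 nm. Growth is given as percent of untreated control.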

HCC 2998 = test: Antitumor activity against human HCC2998 cells after 48 hrs by SRB assay; details: HCC 2998, 48 h; summary of the method: as §2
786-0 [7] = test: Antitumor activity against human 786-0 cells after 48 hrs by SRB assay; details: 786-0, 48 h; summary of the method: as §2
MOLT-4 [8] = test: Antitumor activity against human MOLT4 cells after 48 hrs by SRB assay; details: MOLT-4, 48 h; summary of the method: as §2
COLO 205 [9] = test: Cytotoxicity against human COLO205 cells assessed as cellular growth at 10 uM after 48 hrs by SRB assay; summary of the method: as §4
MDA-MB-231 = test: Antitumor activity against human MDA-MB-231 cells after 48 hrs by SRB assay; details: MDA-MB-231, 48 h; summary of the method: as §2
HL-60(TB) = test: Antitumor activity against human HL-60(TB) cells after 48 hrs by SRB assay; details: HL-60, 48 h; summary of the method: as §1
ACHN = test: Antitumor activity against human ACHN cells after 48 hrs by SRB assay; summary of the method: as §2
EKVX = test: Antitumor activity against human EKVX cells after 48 hrs by SRB assay; summary of the method: as §2
NCI-H23 = test: Cytotoxicity against human NCI-H23 cells assessed as cellular growth at 10 uM after 48 hrs by SRB assay; summary of the method: as §3
OVCAR-4 = test: Cytotoxicity against human OVCAR4 cells assessed as cellular growth at 10 uM after 48 hrs by SRB assay; summary of the method: as §3
[10] = read-out: LC50 (the source's name)
[11] = read-out: pLC50 (the source's name) (converted)

COc1ccc(/C(=C2/O[C@@H]([C@H]3COC(C)(C)O3)[C@H]3OC(C)(C)O[C@@H]23)c2cc(OC)c(OC)c(OC)c2)cc1O
GI50 (SK-MEL-5 [1]): 2.69 µM | LC50 (SK-MEL-5 [1]): 49.3 µM | TGI (SK-MEL-5 [1]): 11.2 µM | GI50 (BT-549; read-out: GI50): 5.39 µM | CC50 (BT-549; [10]): > 100 µM | TGI (BT-549; read-out: TGI): > 100 µM | GI50 (BT-549; read-out: pGI50 (converted)): 5.37 µM | CC50 (BT-549; [11]): > 100 µM | TGI (BT-549; read-out: pTGI (converted)): > 100 µM | GI50 (MCF7; read-out: GI50): 3.76 µM | CC50 (MCF7; [10]): > 100 µM | TGI (MCF7; read-out: TGI): > 100 µM | GI50 (MCF7; read-out: pGI50 (converted)): 3.8 µM | CC50 (MCF7; [11]): > 100 µM | TGI (MCF7; read-out: pTGI (converted)): > 100 µM | Activity (SK-MEL-5 [2]): 59.59% | Activity (UACC-257): 107.04% | CC50 (COLO 205 [3]; [10]): > 100 µM | TGI (COLO 205 [3]; read-out: TGI): > 100 µM | GI50 (COLO 205 [3]; read-out: pGI50 (converted)): 17.8 µM | CC50 (COLO 205 [3]; [11]): > 100 µM | TGI (COLO 205 [3]; read-out: pTGI (converted)): > 100 µM | Activity (NCI-H460): 79.36% | GI50 [4]: 2.83 µM | TGI [4]: 7.88 µM | CC50 [4, 10]: > 100 µM | GI50 (OVCAR-8; read-out: GI50): 5.27 µM | CC50 (OVCAR-8; [10]): > 100 µM | TGI (OVCAR-8; read-out: TGI): > 100 µM | GI50 (OVCAR-8; read-out: pGI50 (converted)): 5.25 µM | CC50 (OVCAR-8; [11]): > 100 µM | TGI (OVCAR-8; read-out: pTGI): > 100 µM | Activity (MOLT-4 [5]): 59.94% | Activity (786-0 [6]): 100.71% | GI50 (HCC 2998; read-out: GI50): 1.32 µM | CC50 (HCC 2998; [10]): > 100 µM | TGI (HCC 2998; read-out: TGI): > 100 µM | GI50 (HCC 2998; read-out: pGI50 (converted)): 20.9 µM | CC50 (HCC 2998; [11]): > 100 µM | TGI (HCC 2998; read-out: pTGI (converted)): > 100 µM | GI50 (786-0 [7]): 21.2 µM | LC50 (786-0 [7]): > 100 µM | TGI (786-0 [7]): 60.6 µM | LC50 (concentration killing 50% of cells) (MOLT-4 [8]): > 100 µM | GI50 (MOLT-4 [8]; read-out: GI50): 6.93 µM | TGI (MOLT-4 [8]; read-out: TGI): > 100 µM | GI50 (MOLT-4 [8]; read-out: pGI50 (converted)): 6.92 µM | CC50 (MOLT-4 [8]; [11]): > 100 µM | TGI (MOLT-4 [8]; read-out: pTGI): > 100 µM | Activity (COLO 205 [9]): 120.76% | GI50 (MDA-MB-231): 4.58 µM | TGI (MDA-MB-231): 30.7 µM | CC50 (MDA-MB-231; [10]): > 100 µM | GI50 (HL-60(TB); read-out: GI50): 3.39 µM | CC50 (HL-60(TB); [10]): > 100 µM | TGI (HL-60(TB); read-out: TGI): 23.3 µM | GI50 (HL-60(TB); read-out: pGI50 (converted)): 3.39 µM | CC50 (HL-60(TB); [11]): > 100 µM | TGI (HL-60(TB); read-out: pTGI (converted)): 23.4 µM | GI50 (ACHN; read-out: GI50): 9.31 µM | CC50 (ACHN; [10]): > 100 µM | TGI (ACHN; read-out: TGI): > 100 µM | GI50 (ACHN; read-out: pGI50 (converted)): 9.33 µM | CC50 (ACHN; [11]): > 100 µM | TGI (ACHN; read-out: pTGI): > 100 µM | GI50 (EKVX; read-out: GI50): 5.57 µM | CC50 (EKVX; [10]): > 100 µM | TGI (EKVX; read-out: TGI): > 100 µM | GI50 (EKVX; read-out: pGI50 (converted)): 56.2 µM | CC50 (EKVX; [11]): > 100 µM | TGI (EKVX; read-out: pTGI): > 100 µM | Activity (NCI-H23): 72.29% | Activity (OVCAR-4): 99.15%
